In brackets after ≈: the same amount, converted by molar mass. Activity calls are given as the source filed them. No cut-off for these calls is given here. Square brackets hold non-standard residues; d marks the D form. Peptide text beside a SMILES is read from it. * marks the point of attachment. X2 = C=CCOC(=O)[C@]12CCC(C)(C)C[C@H]1C1=CC[C@@H]3[C@@]4(C)CC[C@H](OC(=O)CCc5cn(CC(=O)*)nn5)C(C)(C)[C@@H]4CC[C@@]3(C)[C@]1(C)CC2; X11 = CCCc1cn(CC(=O)*)nn1; βAla = NCCC(=O)O

Consider three compounds from ChEMBL document CHEMBL3351900, “Conjugation of a nonspecific antiviral sapogenin with a specific HIV fusion inhibitor: a promising strategy for discovering new antiviral therapeutics” (J Med Chem, 2014).

The nature of data set [1]: Solubility of the compound in pure water by UV spectrophotometry. It is filed as physicochemical. A digest of the protocol:
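About 1 mg of peptide dissolved in 10 μL water or PBS and centrifuged. Supernatant concentration of the tyrosine-containing conjugate determined from UV absorbance at 280 nm.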

Data set [2] relates to Human immunodeficiency virus 1. Put plainly: Antiviral activity against HIV1 3B infected in human MT2 cells assessed as inhibition of viral p24 antigen production by ELISA. The class given is functional, organism-based. The following applies: Human immunodeficiency virus 1, 3B. A digest of the protocol: (§1)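 MT-2 cells (1 × 10⁴) infected with 100 TCID₅₀ virus with or without peptides at graded concentrations. Culture supernatants collected on day 4 postinfection; p24 antigen quantified by ELISA. Percent inhibition and EC₅₀ calculated; tested in triplicate, mean ± standard deviation.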
On the technique in general: An ELISA detects its analyte on a solid surface through an enzyme-linked reagent.

A short description of data set [3]: Cytotoxicity against human MT2 cells after 4 days by XTT assay. It is filed as cell-based. A digest of the protocol:
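MT-2 cells (5 × 10⁵/mL) mixed with equal volumes of graded conjugate concentrations and held at 37 °C for 4 days. XTT (1 mg/mL) with 0.02 μM phenazine methosulfate added for 4 h, then A450 read. CC50 calculated from the dose–response.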
In general terms: Formazan colour is commonly taken as a measure of viable cells.

In data set [4] the test system is Human immunodeficiency virus 1. As to the kind of experiment: Antiviral activity against HIV1 BaL infected in human […] cells assessed as inhibition of viral replication. The class given is functional, organism-based. The following applies: Human immunodeficiency virus 1, BaL. A digest of the protocol: as §1
The nature of data set [5]: Selectivity index, ratio of CC50 for human MT2 cells to EC50 for HIV1 3B infected in human MT2 cells. The class given is toxicity, cell-based. To be noted: read-out: Ratio CC50/EC50.
In data set [6] the target is GP41 (Human immunodeficiency virus 1) (UniProt Q76270). As to the kind of experiment: Inhibition of HIV1 gp41 NHR assessed as inhibition of 6HB formation by FRET assay. A digest of the protocol:
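FRET competition assay. A bpy-labelled 31-mer NHR pocket peptide is trimerized by Fe(II) into env2.0, which quenches the Lucifer-yellow-tagged CP2 probe. Displacement of the probe raises fluorescence. Used 7 μM binding sites (three per trimer) and 1 μM CP2-LY.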

Data set [7] relates to Human immunodeficiency virus 1. As to the kind of experiment: Antiviral activity against T20-sensitive HIV1 NL4-3 harboring gp41 D36G mutant infected in human MT2 cells. The class given is functional, organism-based. In a few lines:
as §1

Data set [8] concerns Human immunodeficiency virus 1. As to the kind of experiment: Antiviral activity against T20-resistant HIV1 NL4-3 harboring gp41 D36G/V38A mutant infected in human MT2 cells. It is filed as functional, organism-based. A digest of the protocol: as §1
The subject of data set [9] is Human immunodeficiency virus 1. As to the kind of experiment: Antiviral activity against T20-resistant HIV1 NL4-3 harboring gp41 D36G/V38A/N42D mutant infected in human MT2 cells. The class given is functional, organism-based. A digest of the protocol: as §1
Data set [10] deals with Human immunodeficiency virus 1. Put plainly: Antiviral activity against T20-resistant HIV1 NL4-3 harboring gp41 D36G/N42T/N43K mutant infected in human MT2 cells. It is filed as functional, organism-based. In a few lines: as §1
The subject of data set [11] is Human immunodeficiency virus 1. Put plainly: Antiviral activity against T20-resistant HIV1 NL4-3 harboring gp41 D36G/V38E/N42S mutant infected in human MT2 cells. The class given is functional, organism-based. A digest of the protocol: as §1
Data set [12] has as its system Human immunodeficiency virus 1. As to the kind of experiment: Antiviral activity against T20-resistant HIV1 NL4-3 harboring gp41 D36G/V38A/N42T mutant infected in human MT2 cells. It is filed as functional, organism-based. In a few lines:
as §1

Data set [13] has as its system Human immunodeficiency virus 1. As to the kind of experiment: Ratio of EC50 for T20-resistant HIV1 NL4-3 harboring gp41 D36G/V38A mutant infected in human MT2 cells to EC50 for T20-sensitive HIV1 NL4-3 harboring gp41 D36G mutant infected in human MT2 cells. The class given is functional. A digest of the protocol:
(§2)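 MT-2 cells (1 × 10⁴) infected with 100 TCID₅₀ of HIV-1 NL4-3 gp41 mutant virus with or without peptide at graded concentrations. Culture supernatants collected on day 4 postinfection and p24 antigen measured by ELISA. Percent inhibition and EC₅₀ calculated, triplicate, mean ± standard deviation. Fold change = EC₅₀ against each mutant divided by EC₅₀ against the D36G strain.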

The subject of data set [14] is Human immunodeficiency virus 1. Put plainly: Ratio of EC50 for T20-resistant HIV1 NL4-3 harboring gp41 D36G/V38A/N42D mutant infected in human MT2 cells to EC50 for T20-sensitive HIV1 NL4-3 harboring gp41 D36G mutant infected in human MT2 cells. It is filed as functional. A digest of the protocol: as §2
Data set [15] has as its system Human immunodeficiency virus 1. As to the kind of experiment: Ratio of EC50 for T20-resistant HIV1 NL4-3 harboring gp41 D36G/N42T/N43K mutant infected in human MT2 cells to EC50 for T20-sensitive HIV1 NL4-3 harboring gp41 D36G mutant infected in human MT2 cells. It is filed as functional. A digest of the protocol:
as §2

In data set [16] the test system is Human immunodeficiency virus 1. Put plainly: Ratio of EC50 for T20-resistant HIV1 NL4-3 harboring gp41 D36G/V38E/N42S mutant infected in human MT2 cells to EC50 for T20-sensitive HIV1 NL4-3 harboring gp41 D36G mutant infected in human MT2 cells. The class given is functional. In a few lines:
as §2

Data set [17] deals with Human immunodeficiency virus 1. Put plainly: Ratio of EC50 for T20-resistant HIV1 NL4-3 harboring gp41 D36G/V38A/N42T mutant infected in human MT2 cells to EC50 for T20-sensitive HIV1 NL4-3 harboring gp41 D36G mutant infected in human MT2 cells. The class given is functional. A digest of the protocol: as §2
Data set [18] relates to Rattus norvegicus. As to the kind of experiment: AUC (0 to t) in rat at 4 mg/kg, iv administered as single dose. Also on record: dose 4 mg/kg, route intravenous. The class given is ADME, organism-based, Plasma. The following applies: in vivo. A digest of the protocol: (§3)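 Rats given one intravenous dose of 4 mg/kg. Peptide measured in plasma over time. Parameters (AUC(0−t), MRT(0−t), t1/2, Vd, Cmax) derived by model-independent analysis.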

In data set [19] the test system is Rattus norvegicus. As to the kind of experiment: Half life in rat at 4 mg/kg, iv at 4 mg/kg, iv administered as single dose. It is filed as ADME, organism-based. To be noted: in vivo. A digest of the protocol: as §3
Data set [20] can be described thus: Volume of distribution in rat at 4 mg/kg, iv administered as single dose. The class given is ADME, organism-based. On the set-up: dose 4 mg/kg, route intravenous. To be noted: in vivo. A digest of the protocol:
as §3

The subject of data set [21] is Rattus norvegicus. As to the kind of experiment: Cmax in rat at 4 mg/kg, iv administered as single dose. It is filed as ADME, organism-based. Also on record: dose 4 mg/kg, route intravenous. To be noted: in vivo. A digest of the protocol: as §3
Data set [22] can be described thus: Half life in rat liver homogenate at 8 ug/ml. The class given is ADME, tissue-based.
Data set [23] in a line: Half life of the compound at 8 ug/ml by proteinase K digestion assay. The class given is ADME.
Data set [24] in a line: Half life in rat kidney homogenate at 8 ug/ml. The class given is ADME, tissue-based.
The target of data set [25] is GP41 (Human immunodeficiency virus 1) (UniProt Q76270). As to the kind of experiment: Ratio of EC50 for HIV1 gp41-induced cell-cell fusion between viral envelope expressing human HL2/3 cells to CD4/CCR5 receptor expressing TZM-bl cells with wash out to EC50 for HIV1 gp41-induced cell-cell fusion between viral envelope expressing human HL2/3 cells to CD4/CCR5 receptor expressing TZM-bl cells. The class given is cell-based. A digest of the protocol:
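Peptides preincubated with TZM-bl cells at 37 °C for 1 h, with or without washing away unbound peptide. EC50 compared between washed and unwashed cells, giving the n-fold change. Triplicates, mean ± SD.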

Compound `C=CCOC(=O)[C@]12CCC(C)(C)C[C@H]1C1=CC[C@@H]3[C@@]4(C)CC[C@H](OC(=O)CCc5cn(CC(=O)NCCCC[C@H](NC(=O)CCNC(=O)[C@H](CC(C)C)NC(=O)[C@H](CC(C)C)NC(=O)[C@H](CCC(=O)O)NC(=O)[C@H](CCC(N)=O)NC(=O)[C@H](CCC(=O)O)NC(=O)[C@H](CC(N)=O)NC(=O)[C@H](CCCCN)NC(=O)[C@H](CCC(=O)O)NC(=O)[C@H](CCC(N)=O)NC(=O)[C@H](CCC(N)=O)NC(=O)[C@H](CC(N)=O)NC(=O)[C@H](CCC(N)=O)NC(=O)[C@H](CO)NC(=O)[C@H](CCC(=O)O)NC(=O)[C@H](CCC(=O)O)NC(=O)[C@@H](NC(=O)[C@H](CC(C)C)NC(=O)[C@H](CO)NC(=O)[C@H](Cc6cnc[nH]6)NC(=O)[C@@H](NC(=O)[C@H](CC(C)C)NC(=O)[C@H](CO)NC(=O)[C@@H](NC(=O)[C@H](Cc6ccc(O)cc6)NC(=O)[C@H](CC(N)=O)NC(=O)[C@H](CC(N)=O)NC(C)=O)[C@@H](C)O)[C@@H](C)CC)[C@@H](C)CC)C(N)=O)nn5)C(C)(C)[C@@H]4CC[C@@]3(C)[C@]1(C)CC2` (Ac-NNYTSLIHSLIEESQNQQEKNEQELL[βAla]K(X2)-NH2) had a solubility in data set [1] of 12.4 mg/mL (≈ 3.1 mM). The values for the EC50 in data set [2] and in data set [4] were 3.11 nM and 0.271 nM, respectively. Also, the CC50 at 96 h in [3] came to 8220 nM. Further, the selectivity ratio in data set [5] is 2640.

For `CCCc1cn(CC(=O)NCCC(=O)N[C@@H](CC(N)=O)C(=O)N[C@@H](CC(N)=O)C(=O)N[C@@H](Cc2ccc(O)cc2)C(=O)N[C@H](C(=O)N[C@@H](CO)C(=O)N[C@@H](CC(C)C)C(=O)N[C@H](C(=O)N[C@@H](Cc2cnc[nH]2)C(=O)N[C@@H](CO)C(=O)N[C@@H](CC(C)C)C(=O)N[C@H](C(=O)N[C@@H](CCC(=O)O)C(=O)N[C@@H](CCC(=O)O)C(=O)N[C@@H](CO)C(=O)N[C@@H](CCC(N)=O)C(=O)N[C@@H](CC(N)=O)C(=O)N[C@@H](CCC(N)=O)C(=O)N[C@@H](CCC(N)=O)C(=O)N[C@@H](CCC(=O)O)C(=O)N[C@@H](CCCCN)C(=O)N[C@@H](CC(N)=O)C(=O)N[C@@H](CCC(=O)O)C(=O)N[C@@H](CCC(N)=O)C(=O)N[C@@H](CCC(=O)O)C(=O)N[C@@H](CC(C)C)C(=O)N[C@@H](CC(C)C)C(N)=O)[C@@H](C)CC)[C@@H](C)CC)[C@@H](C)O)nn1` ({X11-βAla}-NNYTSLIHSLIEESQNQQEKNEQELL-NH2), the inhibition result in data set [6] was “inactive”.

As for enfuvirtide, the 50% effective concentration (EC50) is 40.6 nM in [7]; above 2000 nM in [8]; above 2000 nM in data set [9]; above 2000 nM in data set [10]; above 2000 nM in [11]; above 2000 nM in data set [12]. In addition, the values for the EC50 in data set [2] and in data set [4] were 10.9 nM and 2.88 nM, respectively. Besides, the “Ratio EC50” value was above 50 in data set [13]; above 50 in [14]; above 50 in [15]; above 50 in [16]; above 50 in [17]; 39 in data set [25]. The AUCt in the data set with Rattus norvegicus [18] is 26900 ng·h/mL. Further, the t1/2 in the data set with Rattus norvegicus [19] worked out at 131 min. The compound also yielded a Vd in data set [20] of 0.44 L/kg. In addition, the Cmax in the data set on Rattus norvegicus [21] turned out to be 25500 ng/mL. Also, the half-life at 8 ug/ml is 31 min in data set [22], 19.4 min in data set [23] and 16.9 min in data set [24]. In addition, in data set [3], the CC50 at 96 h was above 25000 nM. Moreover, the selectivity ratio in data set [5] is above 2290.

For orientation: solubility means the dissolved amount per volume that the medium holds. In general, EC50 refers to the concentration that produces a half-maximal response. One may read the CC50 as the concentration that lowers cell viability or growth by half. Read a low CC50 as greater toxicity to the cells. What is called Vd is a proportionality between amount in the body and measured concentration, not a real space. A word on the Cmax: it is the highest concentration seen after dosing. The half-life is the time in which the quantity being followed falls by half.
